This sample holds only a part of the variants without activity.
B1: tRNA (parent)
chain: GUUCCGUUGGCGUAAUGGUAACGCGUCUCCCUCCUAAGGAGAAGACUGCGGGUUCGAGUCCCGUACGGAACG

Variants of: B1
Test: yeast fitness relative to wild type (ratio to wild type); higher = fitter; tRNA-Arg(CCU), competitive growth, 37 C, YPD
Summary of the method: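 Amplicons of the tRNA-Arg(CCU) gene were sequenced, 100-nucleotide paired-end, from the start population and from each end population of a pooled yeast competition. The competition, in six parallel replicates, lasted 24 hours in YPD at 37°C. Fitness relative to wild type was calculated from changes in genotype frequencies. Genotypes had to have ≥ 100 starting reads, and estimates < 0.5 were set to 0.5.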
Variant C4U C11G G41A has a yeast fitness of no more than 0.5.
In the case of C4U C5G U28C, the yeast fitness is reported as 0.783.
Variant C4U C33A C61U has a yeast fitness of 0.597.
With C4U C55U C61U the yeast fitness was 0.673.
For C4U C30G A36U, the yeast fitness was 0.563.
Variant C4U G10A C34G A40G U64C has a yeast fitness of no more than 0.5.
Variant C4U C24A C55A C62U A65C has a yeast fitness of no more than 0.5.
Work on C4U C24A C31A A40U A42C C49A yielded a yeast fitness of no more than 0.5.
With C4U C11U A15G C34U the yeast fitness was no more than 0.5.
With C4U C11G C34U C60A the yeast fitness was no more than 0.5.
Work on C4U C30U G48C G68C yielded a yeast fitness of no more than 0.5.
With C4U C30U G38A G68C the yeast fitness was no more than 0.5.
Variant C4U C11A U26G G50C has a yeast fitness of 0.536.
For C4U C5G C11A C66A, the yeast fitness was no more than 0.5.
For C4U G6A G25A U32C, the yeast fitness was no more than 0.5.
Work on C4U G9A G68A yielded a yeast fitness of 0.968.
With C4U C55U U59G the yeast fitness was 0.587.
Work on C4U C49U C55A yielded a yeast fitness of no more than 0.5.
For C4U C46G C66G, the yeast fitness was 0.539.
Work on C4U C24U A36C G63C C66G yielded a yeast fitness of no more than 0.5.
Work on C4U C30U A69U yielded a yeast fitness of 0.736.
With C4U C30U U53G G56C C62G the yeast fitness was no more than 0.5.
C4U C34G C49G G68C gave a yeast fitness of no more than 0.5.
For C4U C27U A57U, the yeast fitness was 0.532.
With C4U C11A C27A C62A the yeast fitness was no more than 0.5.
Variant C4U C11G C34U U53C has a yeast fitness of no more than 0.5.
Variant C4U C24U A43G has a yeast fitness of 0.555.
Work on C4U C5G U7C C24G A43C yielded a yeast fitness of no more than 0.5.
In the case of C4U G10C G17C C27G G38C U54G, the yeast fitness is reported as no more than 0.5.
In the case of C4U G6A A42C C66U, the yeast fitness is reported as no more than 0.5.
With C4U C30G C46U G52A A65C the yeast fitness was no more than 0.5.
With C4U C5G C29G C31G A37C A57G C66A the yeast fitness was no more than 0.5.
C4U C30A A65G G67C showed a yeast fitness of no more than 0.5.
In the case of C4U C11G C49U C61A, the yeast fitness is reported as no more than 0.5.
C4U G10A C66U showed a yeast fitness of 0.663.
With C4U C61G C66U A69U the yeast fitness was no more than 0.5.
With C4U C30A A42U the yeast fitness was 0.529.
In the case of C4U C30A A42C, the yeast fitness is reported as 0.582.
For C4U C5G A37C G58A C62U, the yeast fitness was no more than 0.5.
With C4U G9A C11U C34A the yeast fitness was no more than 0.5.
With C4U C5G U16C C24G A42C G56A the yeast fitness was no more than 0.5.
C4U C27U U32C gave a yeast fitness of 0.615.
For C4U C11U G25C G41A G58C, the yeast fitness was no more than 0.5.
C4U C11G C34U C55A A65U A70G showed a yeast fitness of no more than 0.5.
For C4U C29A G52C C55A C61A G68U, the yeast fitness was no more than 0.5.
Variant C4U C24G A42C has a yeast fitness of no more than 0.5.
For C4U C5U A36U, the yeast fitness was 0.625.
With C4U G9A A15U A20C C27A A65U the yeast fitness was 0.768.
C4U C24G G58C showed a yeast fitness of no more than 0.5.
With C4U C22G C60G the yeast fitness was no more than 0.5.
C4U C11A A70G showed a yeast fitness of no more than 0.5.
Work on C4U C49G G50C yielded a yeast fitness of no more than 0.5.
Work on C4U C5G G48C yielded a yeast fitness of 0.655.
C4U G6A C49U gave a yeast fitness of 0.706.
Work on C4U C29U C31U U59C yielded a yeast fitness of no more than 0.5.
Work on C4U C49G yielded a yeast fitness of 0.874.
Work on C4U C11G C30G U47C yielded a yeast fitness of no more than 0.5.
Work on C4U C27G U53A yielded a yeast fitness of no more than 0.5.
Variant C4U C34G C66A has a yeast fitness of 0.562.
Variant C4U C30A G38C C61A has a yeast fitness of no more than 0.5.
With C4U C30A A70U the yeast fitness was 0.799.
With C4U C30A A70G the yeast fitness was 0.769.
For C4U G10C C60G G67A, the yeast fitness was no more than 0.5.
With C4U C22U C31U C60G A70G the yeast fitness was 0.52.
C4U C27G A45C C55U C66A gave a yeast fitness of no more than 0.5.
In the case of C4U C11G C30G, the yeast fitness is reported as no more than 0.5.
In the case of C4U C11A G39A G51A, the yeast fitness is reported as no more than 0.5.
C4U C30G G51C G56U A65G showed a yeast fitness of no more than 0.5.
C4U C30A U35C showed a yeast fitness of 0.77.
Work on C4U C24U C31A G56C yielded a yeast fitness of 0.63.
Variant C4U C11U U28A C29G G51A G56A G67C has a yeast fitness of no more than 0.5.
C4U C5U G12A A21C C27U gave a yeast fitness of no more than 0.5.
C4U C33G A36G G67A G68C showed a yeast fitness of 0.604.
In the case of C4U G10A C49A U53A G67A, the yeast fitness is reported as no more than 0.5.
With C4U C31U G52C C61A the yeast fitness was no more than 0.5.
Work on C4U C5G U16C C24G A42C G58A yielded a yeast fitness of 0.571.
In the case of C4U G9A C22G A42U U64A G67A, the yeast fitness is reported as 0.58.
With C4U G10A G12A A42U the yeast fitness was no more than 0.5.
C4U C49G A57C gave a yeast fitness of no more than 0.5.
C4U C33G C60G showed a yeast fitness of no more than 0.5.
C4U C22U C31U A57U gave a yeast fitness of no more than 0.5.
In the case of C4U C46U C62U, the yeast fitness is reported as 0.806.
Variant C4U C61G C62G has a yeast fitness of no more than 0.5.
For C4U C61G C62A, the yeast fitness was no more than 0.5.
For C4U C11A C46U, the yeast fitness was 0.661.
C4U C11G gave a yeast fitness of 0.692.
Work on C4U C11U yielded a yeast fitness of 0.969.
C4U C11A gave a yeast fitness of 0.61.
Variant C4U C49U C61G has a yeast fitness of 0.594.
With C4U C5G A20G C29U G48C G63C the yeast fitness was no more than 0.5.
C4U C22U U35C G56A A70C showed a yeast fitness of no more than 0.5.
Work on C4U C11G A45U C49U C61G yielded a yeast fitness of no more than 0.5.
C4U C31U C55G A70C gave a yeast fitness of no more than 0.5.
In the case of C4U C11A C29U C49A, the yeast fitness is reported as no more than 0.5.
With C4U C24G U35C A57G the yeast fitness was no more than 0.5.
Work on C4U C22G G67A yielded a yeast fitness of 0.689.
For C4U G9A C27G U32A G52A, the yeast fitness was no more than 0.5.
C4U C33A U54G showed a yeast fitness of no more than 0.5.
In the case of C4U C27U C33A A45C U54A, the yeast fitness is reported as no more than 0.5.
In the case of C4U C5G U28C A65G, the yeast fitness is reported as 0.562.
With C4U C33G U47G the yeast fitness was 0.591.
Work on C4U C5U G18A G25A C33U G48A G52A A65C G68A yielded a yeast fitness of no more than 0.5.
C4U C46U A70G showed a yeast fitness of 0.772.
Work on C4U C22G U54A yielded a yeast fitness of 0.558.
In the case of C4U C29A C31G A42C A45U A65C, the yeast fitness is reported as no more than 0.5.
C4U C55G A65G C66G showed a yeast fitness of no more than 0.5.
C4U C11G C29U G48A G52A gave a yeast fitness of no more than 0.5.
C4U G10A U13C C24U gave a yeast fitness of 0.741.
With C4U G9A A40U the yeast fitness was 1.05.
C4U C11U A15G showed a yeast fitness of 0.713.
C4U C5U C27G C31G showed a yeast fitness of no more than 0.5.
For C4U C24G A57G, the yeast fitness was no more than 0.5.
For C4U C22G U35C, the yeast fitness was 0.641.
With C4U C29G A37C C46G the yeast fitness was no more than 0.5.
For C4U C34G G52A A69C, the yeast fitness was no more than 0.5.
C4U C11G C29A showed a yeast fitness of 0.597.
C4U C31U A37U gave a yeast fitness of 0.617.
Variant C4U C31G has a yeast fitness of 0.868.
Variant C4U C31A has a yeast fitness of 0.827.
Variant C4U C34U U59A has a yeast fitness of no more than 0.5.
C4U C5U A37U C46U C61U C66U showed a yeast fitness of no more than 0.5.
In the case of C4U G10A C30U C49G G68A, the yeast fitness is reported as 0.585.
Variant C4U G6C A14C C24G A45C A57C C61U has a yeast fitness of no more than 0.5.
C4U C22U C31U C60G gave a yeast fitness of 0.545.
Variant C4U G10C C31G has a yeast fitness of no more than 0.5.
C4U G10A G23C C49A G68C gave a yeast fitness of no more than 0.5.
C4U C27U G56A gave a yeast fitness of 0.694.
C4U G10A A15C gave a yeast fitness of 0.551.
Variant C4U C29U has a yeast fitness of 1.
Work on C4U C29G yielded a yeast fitness of 0.608.
Variant C4U C30A U53C A70G has a yeast fitness of no more than 0.5.
C4U C5G G10A C24U A36C G56A gave a yeast fitness of 0.651.
For C4U C60G G67A, the yeast fitness was no more than 0.5.
For C4U G10C G23A G52A G58A, the yeast fitness was no more than 0.5.
In the case of C4U C11G A45U C61G, the yeast fitness is reported as 0.518.
In the case of C4U C11U A45G, the yeast fitness is reported as 0.687.
For C4U C11U A45C, the yeast fitness was 0.7.
With C4U C31A A36G G44C the yeast fitness was 0.59.
For C4U C22U C34A, the yeast fitness was 0.548.
In the case of C4U C5G U16C C24G A42U A43G, the yeast fitness is reported as no more than 0.5.
C4U C61A gave a yeast fitness of 0.667.
Variant C4U C61G has a yeast fitness of 0.63.
In the case of C4U C5G, the yeast fitness is reported as 0.95.
With C4U C62A the yeast fitness was 0.85.
Variant C4U C62U has a yeast fitness of 0.992.
With C4U C62G the yeast fitness was 0.808.
In the case of C4U C55U A69U, the yeast fitness is reported as 0.745.
Work on C4U G10A C24U C61A yielded a yeast fitness of 0.623.
In the case of C4U G10C A15G A20U A21G C33U U47C A57C, the yeast fitness is reported as no more than 0.5.
In the case of C4U C31U A69C, the yeast fitness is reported as 0.669.
C4U C11G G18A G23C U47G G50A showed a yeast fitness of no more than 0.5.
With C4U C31G A37G the yeast fitness was 0.526.
C4U C60G C61U G68A gave a yeast fitness of no more than 0.5.
C4U C24U A36C C62G C66A showed a yeast fitness of no more than 0.5.
In the case of C4U C27G G63A, the yeast fitness is reported as no more than 0.5.
Work on C4U C31G A42C C66U yielded a yeast fitness of no more than 0.5.
C4U C30A G67C showed a yeast fitness of 0.731.
Variant C4U C46G A70C has a yeast fitness of 1.01.
For C4U C24G U26A U28G U47C, the yeast fitness was no more than 0.5.
With C4U C31U A43G C61A G63A A65U C66G the yeast fitness was 0.575.
For C4U C33A, the yeast fitness was 0.724.
With C4U G6A C62G the yeast fitness was 0.54.
For C4U C22U C31U, the yeast fitness was 0.645.
In the case of C4U C29U G39C, the yeast fitness is reported as 0.536.
For C4U C29U A43U, the yeast fitness was 0.756.
With C4U C27U A43G the yeast fitness was 0.649.
C4U C30A C46G C49U gave a yeast fitness of 0.57.
